Source: ChEMBL document CHEMBL4431316, “New 6-Aminoquinoxaline Derivatives with Neuroprotective Effect on Dopaminergic Neurons in Cellular and Animal Parkinson Disease Models” (J Med Chem, 2016)
Active and inactive are the calls of the source. No cut-off for these calls is given here.

Columns and labels:
Rattus norvegicus [1] = species on record: Rattus norvegicus; test: (§1) Neuroprotective activity in Sprague-Dawley rat DA neuron death PD model assessed as survival of Th immunopositive cells at 50 uM after 10 days by immunofluorescence assay; assay type: functional
Summary of the method: (§2)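 Midbrain cultures in which DA neurons die spontaneously and selectively through a mechanism involving immature astrocytes and calcium dyshomeostasis. Compounds were present for 10 days in vitro, screened at 50 µM (100 µM for one analog) and retested at 10 µM. dbcAMP 1 mM served as reference. Surviving TH+ neurons were counted and expressed as % of corresponding untreated control cultures.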

Astrocyte [2] = test: Neuroprotective activity in Sprague-Dawley rat astrocytes assessed as [methyl-3H]thymidine incorporation at 10 to 50 uM after 8 days by liquid scintillation counting assay relative to control; assay type: functional
Summary of the method: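 Glial proliferation in midbrain cultures measured as [methyl-3H]-thymidine incorporation at 8 DIV, with test compound 10-50 µM. DbcAMP 1 mM as positive control. Expressed as % of control.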

Astrocyte [3] = test: Neuroprotective activity in Sprague-Dawley rat astrocytes assessed as effect on vimentin positive cell density and morphology at 50 uM by fluorescence microscopic method; assay type: functional, cell-based
Summary of the method: (§3)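 Midbrain cultures labelled for vimentin, a glial marker. Density and morphology of glial cells scored semi-quantitatively by fluorescence microscopy. Compounds tested at 10 and 50 µM, one at 100 µM; dbcAMP as reference.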

Astrocyte [4] = test: Neuroprotective activity in Sprague-Dawley rat astrocytes assessed as effect on vimentin positive cell density and morphology at 10 uM by fluorescence microscopic method; assay type: functional, cell-based; summary of the method: as §3
[5] = (§4) Neuroprotective activity in Sprague-Dawley rat DA neuron death PD model assessed as survival of Th immunopositive cells at 10 uM after 10 days by immunofluorescence assay relative to control; assay type: functional; settings: 240 h, read-out: Survival; summary of the method: as §2
Rattus norvegicus [6] = species on record: Rattus norvegicus; test: Neuroprotective activity in Sprague-Dawley rat DA neuron death PD model assessed as increase in [2,5,6-3H]DA uptake at 1 mM after 10 days by liquid scintillation counting spectrometric analysis; assay type: functional
Summary of the method: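 Midbrain cultures in which DA neurons die spontaneously and selectively. Treated with test compound (10-50 µM) or dbcAMP (1 mM, reference) up to 10 DIV. Tritium-labeled DA uptake quantified as a marker of DA cell function and differentiation. Uptake rate per TH+ neuron also derived. *P < 0.05 vs control.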

Astrocyte [7] = test: Neuroprotective activity in Sprague-Dawley rat astrocytes assessed as effect on vimentin positive cell density and morphology at 1 mM by fluorescence microscopic method; assay type: functional, cell-based; summary of the method: as §3
[8] = Neuroprotective activity in Sprague-Dawley rat DA neuron death PD model assessed as survival of Th immunopositive cells at 1 mM after 10 days by immunofluorescence assay relative to control; assay type: functional; settings: 240 h, read-out: Survival; summary of the method: as §2
Rattus norvegicus [9] = species on record: Rattus norvegicus; test: Antioxidant activity in Sprague-Dawley rat DA neuron assessed as reduction in ferrous iron-mediated neuron death at 10 uM; assay type: functional
Summary of the method: (§5)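 Midbrain cultures with DA cell death driven by a Fenton-type reaction, ferrous iron reacting with molecular oxygen in the medium (chronic oxidative stress). Test compound 1-10 µM; desferrioxamine 10 µM as positive control. Readout is DA neuron (TH+) survival. P < 0.05 vs control cultures.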

Rattus norvegicus [10] = species on record: Rattus norvegicus; test: Antioxidant activity in Sprague-Dawley rat DA neuron assessed as reduction in ferrous iron-mediated neuron death at 5 uM; assay type: functional; summary of the method: as §5
[11] = Neuroprotective activity in Sprague-Dawley rat DA neuron death PD model assessed as survival of Th immunopositive cells at 100 uM after 10 days by immunofluorescence assay relative to control; assay type: functional; settings: 240 h, read-out: Survival; summary of the method: as §2
Astrocyte [12] = test: Neuroprotective activity in Sprague-Dawley rat astrocytes assessed as effect on vimentin positive cell density and morphology at 100 uM by fluorescence microscopic method; assay type: functional, cell-based; summary of the method: as §3
Rattus norvegicus [13] = species on record: Rattus norvegicus; test: as §4; assay type: functional; summary of the method: as §2
[14] = as §1; assay type: functional; settings: 240 h, read-out: Survival; summary of the method: as §2

Row | Compound | Activity (Rattus norvegicus [1]) | other results
1 | COc1ccc(C#Cc2cnc3ccc(N)cc3n2)cc1 | inactive | 
2 | C#CCNc1ccc2nc(C)c(-c3ccc4ccccc4c3)nc2c1 | inactive | Activity (Astrocyte [2]): inactive
3 | Nc1ccc2ncc(-c3cnc4ccccc4c3)nc2c1 | Active | 
4 | Nc1ccc2ncc(-c3ccc(F)cc3)nc2c1 | Active | Activity (Astrocyte [3]): inactive; Activity (Astrocyte [4]): inactive; viability at 10 µM [5]: 144%
5 | CCCC(=O)Nc1ncnc2c1ncn2[C@@H]1O[C@@H]2COP(=O)(O)O[C@H]2[C@H]1OC(=O)CCC [BUCLADESINE] |  | Activity (Rattus norvegicus [6]): Active; Activity (Astrocyte [7]): Active; viability at 1000 µM [8]: 225%
6 | Cc1nc2ccc(N)cc2nc1-c1ccc(Cl)cc1 | inactive | 
7 | CC(=O)N(O)CCCCCNC(=O)CCC(=O)N(O)CCCCCNC(=O)CCC(=O)N(O)CCCCCN |  | Activity (Rattus norvegicus [9]): Active
8 | COc1ccc(-c2nc3cc(N)ccc3nc2-c2ccccc2)cc1 | inactive | 
9 | C#Cc1cnc2ccc(N)cc2n1 | inactive | 
10 | C#CCNc1ccc2nc(C)c(-c3ccccc3)nc2c1 | Active | 
11 | Cc1nc2ccc(N)cc2nc1-c1ccccc1 |  | Activity (Astrocyte [4]): inactive; Activity (Rattus norvegicus [10]): Active; viability at 100 µM [11]: 199%; Activity (Astrocyte [12]): Active
12 | C#CC(C)(C)Nc1ccc2nc(C)c(-c3ccccc3)nc2c1 | inactive | Activity (Astrocyte [2]): inactive
13 | Cc1nc2cc(Br)c(N)c(Cl)c2nc1-c1ccccc1 | inactive | 
14 | C#CCNc1ccc2ncc(-c3ccc(F)cc3)nc2c1 | Active | Activity (Astrocyte [3]): Active; Activity (Astrocyte [4]): inactive
15 | Cc1ccc(-c2nc3cc(N)ccc3nc2C)cc1 | inactive | 
16 | C#CCNc1ccc2ncc(-c3ccccc3)nc2c1 | Active | Activity (Astrocyte [3]): Active; Activity (Astrocyte [4]): inactive; viability at 10 µM [5]: 212%
17 | Cc1nc2ccc(N)c(Br)c2nc1-c1ccccc1 | Active | Activity (Rattus norvegicus [13]): inactive
18 | Cc1nc2ccc(N)cc2nc1-c1ccc2ccccc2c1 | inactive | 
19 | Nc1ccc2ncc(-c3cccc4ccccc34)nc2c1 | Active | 
20 | Nc1ccc2ncc(-c3cccc(O)c3)nc2c1 | Active | Activity (Rattus norvegicus [13]): inactive

Row | Compound | Activity (Rattus norvegicus [1]) | other results
21 | C#CCNc1ccc2nc(C)c(-c3ccc(OC)cc3)nc2c1 |  | Activity (Astrocyte [2]): inactive
22 | COc1cc(-c2cnc3ccc(N)cc3n2)cc(OC)c1OC | Active | Activity (Rattus norvegicus [13]): inactive
23 | Nc1ccc2nc(-c3ccccc3)cnc2c1 |  | Activity (Astrocyte [3]): inactive; Activity (Astrocyte [4]): inactive; viability at 10 µM [5]: 134%; viability at 50 µM [14]: 187%
24 | C#CCNc1ccc2nc(C)c(-c3ccc(F)cc3)nc2c1 | Active | 
25 | COc1ccc(-c2nc3cc(N)ccc3nc2C)cc1OC | inactive | 
26 | C#CCNc1ccc2nc(C)c(-c3cc(OC)c(OC)c(OC)c3)nc2c1 |  | Activity (Astrocyte [2]): inactive
27 | Cc1nc2ccc(N)cc2nc1-c1ccc(-c2ccccc2)cc1 | inactive | 
28 | C#CCNc1ccc2nc(C)c(-c3ccc(Cl)cc3)nc2c1 | inactive | Activity (Astrocyte [2]): inactive
29 | Cc1nc2ccc(N)cc2nc1-c1ccc(Cl)c(Cl)c1 | Active | 
30 | C#CCNc1ccc2nc(C)c(-c3ccc(Cl)c(Cl)c3)nc2c1 | inactive | Activity (Astrocyte [2]): inactive
31 | COc1ccc(-c2nc3cc(N)ccc3nc2C)cc1 | inactive | 
32 | Nc1ccc2ncc(Cl)nc2c1 | Active | 
33 | C#CCNc1ccc2nc(C)c(-c3ccc(C)cc3)nc2c1 | inactive | Activity (Astrocyte [2]): inactive
34 | Nc1ccc2ncc(-c3cccnc3)nc2c1 | Active | 
35 | Nc1ccc2ncc(-c3ccc4ccccc4c3)nc2c1 | Active | 
36 | Cc1nc2ccc(N)c(Cl)c2nc1-c1ccccc1 | Active | 
37 | C#CCNc1ccc2nc(C)c(-c3ccccc3)nc2c1Br | Active | 
38 | Cc1nc2ccc(N)cc2nc1-c1ccc(F)cc1 | Active | 
39 | Cc1nc2ccc(N)cc2nc1C | inactive | 
